STAT1 act – STAT1 signaling activators, primary screen, cell-based, HTS, luciferase reporter; NIH 3T3 STAT1-luciferase reporter, IFN-gamma, luminescence; 100% = IFN-gamma alone, no compound; activation (% of control), % at 5.5 µM; actives 2.6% (n = 200,000); AID 932, 2007;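 active = activation above the screen-wide mean activation plus 3 SD, cut at about 130% in these data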;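 also: raw ratio to IFN-gamma control signal so 100% means no change and 0% no light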
APP 5'UTR act – activators of APP 5'UTR luciferase reporter, primary screen, SH-SY5Y cells. actives 1% (n = 190,000). AID 1276, 2008. SH-SY5Y APP 5'UTR luciferase reporter, luminescence; zero percent = DMSO vehicle wells. activation, % at 2 µM;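 active = activation above a set limit, based on mean plus 3 SD of controls, cut at about 140% in these data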
NF-kB neuron act – activators of NF-kB expression in neurons, primary screen, cell-based, HTS; fold change at 12.5 µM; actives 1.6% (n = 190,000); human neuronal cells, NF-kB reporter expression; active compounds read high; in the data active = fold change above about 3.3
FLuc inh counter – firefly luciferase enzyme inhibitors, primary screen, artefact control for luciferase-based inhibitor screens, biochemical, luminescence, ATPLite; 10 min; actives 1.5% (n = 200,000); inhibition, % at 10 µM;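 active = inhibition above about 50% when tested at 10 µM, limit read from the data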
Target sequence (P08659 whole entry, looked up): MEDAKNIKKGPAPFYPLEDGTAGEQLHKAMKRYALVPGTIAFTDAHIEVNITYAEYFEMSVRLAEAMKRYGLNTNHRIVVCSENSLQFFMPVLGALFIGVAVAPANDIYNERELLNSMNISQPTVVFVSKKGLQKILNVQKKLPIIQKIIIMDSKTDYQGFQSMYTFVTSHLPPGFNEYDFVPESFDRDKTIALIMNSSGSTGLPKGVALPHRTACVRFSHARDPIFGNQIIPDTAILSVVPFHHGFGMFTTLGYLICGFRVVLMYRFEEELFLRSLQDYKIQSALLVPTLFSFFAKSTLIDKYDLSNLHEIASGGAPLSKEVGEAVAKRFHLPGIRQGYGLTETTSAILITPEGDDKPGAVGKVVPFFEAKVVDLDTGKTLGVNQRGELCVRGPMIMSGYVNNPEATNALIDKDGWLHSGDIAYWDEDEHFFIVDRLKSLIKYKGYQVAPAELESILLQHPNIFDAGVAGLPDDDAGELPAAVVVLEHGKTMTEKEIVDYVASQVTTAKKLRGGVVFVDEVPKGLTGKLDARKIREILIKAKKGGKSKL
sdo1 growth – growth rescue of sdo1-depleted yeast, primary screen, S. cerevisiae, bone marrow failure model | S. cerevisiae sdo1-depleted JHY4D growth rescue, OD600 30 h; active compounds read high; pdr5 snq2 efflux-pump mutant strain | z-score at 10 µM | actives 0.21% (n = 140,000);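 active = z-score above 3 at both the 24 hr and the 30 hr optical density reads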;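 also: z-score against mean and SD of all compound wells on the same plate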
FLuc stim CS – FLuc activators, initial screening, artefact control for FLuc-dependent activation tests, biochemical, ATPlite luminescence. ATPlite luciferase biochemical, 10 min; 0 = ATP-free wells, 1 = DMSO control. activation factor at 10 µM. 200,000 tested, under 10 active. Luciferin 4-monooxygenase (Photinus pyralis), P08659. AID 1027, 2008;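 active = luciferase activation factor, scaled between plate controls, of at least 2 with compound at 10 µM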
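test system = cell-free luciferase reagent | medium = PBS as buffer for the ATP substrate | dosing = test compounds dosed from 2 mM stocks in 100% DMSO | incubation = 10 min at ambient temperature | detection = luminescence measurement of luciferase light output | benchmarks = low control with PBS replacing ATP, high control enzyme plus ATP without compound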
An asterisk follows results filed as active; · = no result shown. The list is not random: actives were taken first. Their share in the collection is about 4.3%.

SMILES	STAT1 act	APP 5'UTR act	NF-kB neuron act	FLuc inh counter	sdo1 growth	FLuc stim CS
COC(=O)c1cccc(NC(=O)c2onc3c2CCCC3)c1	150*	99	10*	62*	-0.31	0.4
C#CCN1C(=O)S/C(=C\c2ccc(N3CCOCC3)cc2C)C1=O	132*	74	1.6	17	·	0.8
O=C(c1cnccn1)N1CCc2ccccc2C1	103	11	1	-5	·	1.1
CCc1nn2cc(-c3ccccc3)nc2s1	70	153*	5*	89*	-0.22	0.1
CN1CCN(NC(=O)CSc2ccc(Cl)cc2Cl)CC1	107	-11	1.1	-5	·	1
CCC(Sc1nnc2c3ccccc3n(CC)c2n1)C(=O)Nc1sc2c(c1C#N)CCCC2 (configuration not stated)	104	1	0.92	-4	-1.4	1
Cc1cc(N/N=C/c2ccncc2)nc2ccccc12	147*	98	0.93	23	·	0.8
Cc1ccc(/C=N/NC(=O)c2csc3c2CCCC3)cc1	119	-90	3.8*	5	1.9	0.9
CC(C)Oc1ccc(-c2cc(C(=O)NCCN3CCOCC3)c3ccccc3n2)cc1	124	22	1.2	65*	0.85	0.3
O=C(COc1ccccc1)Nc1ccc(Cl)cc1Cl	134*	114	3.5*	50*	·	0.5
Cc1ccccc1C1=N/C(=C/c2cccs2)C(=O)O1	98	8	1.5	85*	·	0.2
Cc1scc(C(=O)N/N=C/c2ccsc2)c1C	140*	69	4.6*	84*	0.34	0.2
Cc1ccccc1Cn1nnc(-c2ccc3c(c2)OCO3)n1	116	15	2	4	-0.48	1
O=C1CC(/C=C/c2cccnc2)=Nc2ccccc2N1	94	24	1.8	6	·	0.9
O=C(Nc1ccc(N2CCOCC2)c(Cl)c1)c1ccc([N+](=O)[O-])o1	129*	-95	1.1	11	·	0.9
COC(=O)c1ccc(CNC(=O)CSc2nnc(COc3ccccc3)n2C)o1	97	·	1	-6	1.2	1.1
O=c1cc(O)nc(-c2ccccc2)s1	108	8	1.2	-1	·	1
COc1cc(OC)c(S(=O)(=O)Nc2ccccc2N2CCOCC2)cc1NC(C)=O	96	15	1	-4	·	1
Cc1ccccc1N=Nc1c(C)[nH]n(C(N)=S)c1=O	107	-8	1.2	0	-0.69	1
CC(C)N1CCN(Cc2cccn2-c2ccccn2)CC1CCO (configuration not stated)	106	-4	0.9	-5	·	1.1
CNc1nnc(-c2ccc(N(C)C)cc2)s1	87	115	4.7*	92*	0.36	0.1
O=C(c1ccco1)c1nnn(Cc2ccccc2)c1-c1ccccc1	98	3	1.1	-7	-0.79	1.1
C/C(CC(=O)Nc1ccc(N(C)C)cc1)=N\NC(=O)c1cnccn1	117	3	0.74	-2	0.52	1
COc1ccc(/C=N/Nc2nc3ccccc3s2)cc1O	121	136*	4.6*	83*	·	0.2
CC(C)(C)n1ncc(Oc2ccc(Oc3cnn(C(C)(C)C)c(=O)c3Cl)cc2)c(Cl)c1=O	92	4	·	·	·	·
SMILES	STAT1 act	APP 5'UTR act	NF-kB neuron act	FLuc inh counter	sdo1 growth	FLuc stim CS
CCc1nnc(NC(=O)CSc2nnc(COc3ccc(C)cc3)n2-c2ccccc2)s1	107	-5	1.1	-4	-0.62	1
COc1ccc(COc2ccccc2C(=O)NCc2ccccc2)cc1F	92	4	0.69	-3	-0.25	1
Nc1cc2sc(-c3ccc(C(=O)O)cc3)nc2cc1Cl	107	103	3.1	76*	0.2	0.2
COc1cccc(/C=N/Nc2cc(Cl)nc(C)n2)c1O	97	59	1.1	54*	·	0.5
O=C(Nc1ccc(Br)cn1)c1cccc(-c2cc3ccccc3oc2=O)c1	144*	59	2.1	-3	-0.89	1
O=c1c2cnn(-c3ccc(F)cc3)c2ncn1Cc1ccccn1	102	-8	1.3	-6	0.35	1.1
COc1ccc(CCNC(=O)c2cc(C(=O)c3cc(C)ccc3O)cn(CCc3ccc(OC)cc3)c2=O)cc1	99	-8	0.29	-4	-0.15	1
c1ccc(-c2ccc(SCc3cccnc3)nn2)nc1	122	64	1.9	14	·	0.9
COc1ccccc1/C=C/C(=O)OCC(=O)Nc1c(F)cccc1F	97	1	1.1	64*	·	0.4
CC1CN(c2ncnc3c2cnn3-c2ccc(Cl)cc2)CC(C)O1 (configuration not stated)	147*	47	1.5	16	-0.97	0.8
COc1ccc(Nc2nc(C(F)(F)F)nc(C)c2C#N)cc1	97	-10	1.1	42	0.34	0.6
COc1cc(/C=C(\C#N)c2nc3ccc(C)cc3[nH]2)c([N+](=O)[O-])cc1OC	90	21	0.42	-3	-1.1	1
Cc1nc(NC(=O)c2ccc(Br)o2)sc1C	130*	121	4.7*	40	1.2	0.6
CCOc1cc(/C=C/c2cc(C(=O)O)c3ccccc3n2)ccc1O	103	3	1.6	73*	1.2	0.3
Cc1cc(N)n(-c2nc3ccccc3s2)n1	122	113	4.5*	75*	·	0.2
CN1C(=O)CSc2ccc(NC(=O)N3CCc4ccccc43)cc21	90	-3	1	-10	1.2	1.1
CS(=O)(=O)N1CCN(C2C3CC4CC(C3)CC2C4)CC1 (configuration not stated)	80	8	1	-5	·	1
CCOC(=O)c1sc(=S)n(-c2ccccc2)c1N(C(C)=O)C(C)=O	106	18	1.2	2	·	1
Clc1ccc(OCc2nc3ccccc3[nH]2)cc1	144*	184*	·	70*	·	0.3
CC1CCCC/C1=N\NC(=S)Nc1ccccc1 (configuration not stated)	105	175*	1.4	-4	·	1
Cc1ccc(Nc2nnc(SCC(=O)Nc3ccccc3[N+](=O)[O-])s2)cc1	93	0	1	12	0.02	0.9
